Source: ChEMBL document CHEMBL4364267, “Hydrogen sulfide donating ent-kaurane and spirolactone-type 6,7-seco-ent-kaurane derivatives: Design, synthesis and antiproliferative properties” (Eur J Med Chem, 2019)
The source made the active and inactive calls. The calls are words filed in the database; no cut-off is given here.

Tests used:
Bel-7402 [1] = assay: Induction of apoptosis in human Bel7402 cells assessed as early apoptotic cells at 1.80 uM after 48 hrs by Annexin V-FITC/propidium iodide staining based flow cytometry (reference value: 2.09%); assay type: functional
Procedure, shortened: (§1)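 Bel-7402 cells in 6-well plates treated with 0, 0.45, 0.90 or 1.80 μM, washed twice with PBS and resuspended in annexin V binding buffer. Stained with annexin V-FITC and PI for 15 min at room temperature in the dark, then analysed by flow cytometry. Methods state 24 h exposure; the figure legend states 48 h.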

Bel-7402 [2] = assay: Induction of apoptosis in human Bel7402 cells assessed as increase in cleaved caspase-3 expression at 0.90 to 1.80 uM after 48 hrs by Western blot analysis; assay type: functional, cell-based
Bel-7402 [3] = assay: Cell cycle arrest in human Bel7402 cells assessed as accumulation of cells at G2 phase at 1.80 uM after 48 hrs by propidium iodide/RNase staining based flow cytometric analysis (reference value: 29.97%); assay type: functional
Bel-7402 [4] = assay: Induction of mitochondrial membrane potential loss in human Bel7402 cells assessed as cell population with mitochondrial membrane potential collapse at 1.80 uM after 48 hrs by JC1 staining-based flow cytometry analysis (reference value: 1.28%); assay type: functional
Procedure, shortened: (§2)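 Bel-7402 cells in 6-well plates exposed for 48 h to 0, 0.45, 0.90 or 1.80 μM, DMSO as vehicle. Washed with PBS and stained with JC-1 at room temperature in the dark. Cells with collapsed membrane potential counted by flow cytometry.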

Bel-7402 [5] = assay: Induction of mitochondrial membrane potential loss in human Bel7402 cells assessed as cell population with intact mitochondrial membrane potential at 0.45 uM after 48 hrs by JC1 staining-based flow cytometry analysis (reference value: 98.67%); assay type: functional; procedure, shortened: as §2
[6] = Induction of H2S generation in PBS containing Na2S and MB+ cocktail in presence of TCEP/L-cysteine measured at 15 to 20 mins after 20 mins compound incubation by methylene blue dye based UV-Vis spectrophotometric method; assay type: functional
Procedure, shortened: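 Na2S standards (5–150 μM) in sodium phosphate buffer reacted 20 min at room temperature with methylene blue cocktail (FeCl3/HCl, N,N-dimethyl-1,4-phenylenediamine/HCl, Zn(OAc)2) to build a 670 nm calibration curve. Compounds from 40 mM THF stock added to phosphate buffer with 1 mM TCEP or L-cysteine. Aliquots taken into the cocktail at set times, incubated 20 min, read at 670 nm. Mean of three experiments.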

Bel-7402 [7] = assay: Induction of apoptosis in human Bel7402 cells assessed as reduction in procaspase-3 expression at 0.90 to 1.80 uM after 48 hrs by Western blot analysis; assay type: functional, cell-based
K562 = assay: Antiproliferative activity against human K562 cells assessed as reduction in cell viability after 72 hrs by MTT assay; assay type: functional, cell-based; details: K562, 72 h
Procedure, shortened: (§3)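 MTT assay over 72 h, compounds at 64, 16, 4, 1, 0.25, 0.0625 and 0.015625 μM. MTT solution (5 mg/mL) and DMSO added afterwards, 10 min at room temperature, absorbance read at 490 nm. IC50 calculated as the mean ± SD of three independent experiments.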

[8] = Selectivity index, ratio of IC50 for human PBMC to IC50 for human Bel7402 cells after 72 hrs by MTT assay; assay type: toxicity; details: PBMC versus Bel7402 cells, read-out: Ratio IC50
Bel-7402 [9] = assay: Induction of mitochondrial membrane potential loss in human Bel7402 cells assessed as cell population with mitochondrial membrane potential collapse at 0.45 uM after 48 hrs by JC1 staining-based flow cytometry analysis (reference value: 1.28%); assay type: functional; procedure, shortened: as §2
PBMC = assay: Cytotoxicity against human PBMC assessed as reduction in cell viability after 72 hrs by MTT assay; assay type: cell-based; procedure, shortened: as §3
Bel-7402 [10] = assay: Induction of apoptosis in human Bel7402 cells assessed as late apoptotic cells at 0.45 uM after 48 hrs by Annexin V-FITC/propidium iodide staining based flow cytometry (reference value: 0.68%); assay type: functional; procedure, shortened: as §1
Bel-7402 [11] = assay: Induction of apoptosis in human Bel7402 cells assessed as increase in Bax expression at 0.90 to 1.80 uM after 48 hrs by Western blot analysis; assay type: functional, cell-based
Bel-7402 [12] = assay: Cell cycle arrest in human Bel7402 cells assessed as accumulation of cells at S phase at 0.45 uM after 48 hrs by propidium iodide/RNase staining based flow cytometric analysis (reference value: 39.09%); assay type: functional
Bel-7402 [13] = assay: Induction of apoptosis in human Bel7402 cells assessed as viable cells at 0.90 uM after 48 hrs by Annexin V-FITC/propidium iodide staining based flow cytometry (reference value: 97.22%); assay type: functional; details: Bel-7402, 48 h, read-out: Activity; procedure, shortened: as §1
Bel-7402 [14] = assay: Cell cycle arrest in human Bel7402 cells assessed as accumulation of cells at S phase at 0.90 uM after 48 hrs by propidium iodide/RNase staining based flow cytometric analysis (reference value: 39.09%); assay type: functional
Bel-7402 [15] = assay: Cell cycle arrest in human Bel7402 cells assessed as accumulation of cells at G2 phase at 0.90 uM after 48 hrs by propidium iodide/RNase staining based flow cytometric analysis (reference value: 29.97%); assay type: functional
Bel-7402 [16] = assay: Induction of apoptosis in human Bel7402 cells assessed as viable cells at 1.80 uM after 48 hrs by Annexin V-FITC/propidium iodide staining based flow cytometry (reference value: 97.22%); assay type: functional; details: Bel-7402, 48 h, read-out: Activity; procedure, shortened: as §1
Bel-7402 [17] = assay: Induction of mitochondrial membrane potential loss in human Bel7402 cells assessed as cell population with intact mitochondrial membrane potential at 1.80 uM after 48 hrs by JC1 staining-based flow cytometry analysis (reference value: 98.67%); assay type: functional; procedure, shortened: as §2
Bel-7402 [18] = assay: Induction of apoptosis in human Bel7402 cells assessed as reduction in Bcl-xl expression at 0.90 to 1.80 uM after 48 hrs by Western blot analysis; assay type: functional, cell-based

## C=C1C(=O)[C@@]23C(=O)OC[C@]4(C(=O)CCC(C)(C)[C@H]4C=O)[C@@H]2CC[C@@H]1[C@H]3OC(=O)CCCC(=O)Oc1ccc(-c2cc(=S)ss2)cc1
Bel-7402 [1]
  Activity: 18.68%
Bel-7402 [2]
  Activity: Active
Bel-7402 [3]
  Activity: 15.91%
Bel-7402 [4]
  Activity: 58.59%
Bel-7402 [5]
  Activity: 81.5%
[6]
  Activity: Active
Bel-7402 [7]
  Activity: Active
K562
  IC50: 1.01 µM
[8]
  selectivity ratio at 72 h: 24
Bel-7402 [9]
  Activity: 18.48%
PBMC
  IC50: 19.9 µM
Bel-7402 [10]
  Activity: 7.73%
Bel-7402 [11]
  Activity: Active
Bel-7402 [12]
  Activity: 40.42%
Bel-7402 [13]
  viability at 0.9 µM: 72.5%
Bel-7402 [14]
  Activity: 37.9%
Bel-7402 [15]
  Activity: 19.81%
Bel-7402 [16]
  viability at 1.8 µM: 43.6%
Bel-7402 [17]
  Activity: 41.23%
Bel-7402 [18]
  Activity: Active
